What all share (format): cell-based
Assay [1] concerns the target Histone-lysine N-methyltransferase EZH2 (Mus musculus) (UniProt Q61188). In words: Inhibition of EZH2 in mouse B16-F1 migrating cells assessed as fold change in H3K27me3-buffered regulated Rap2a-mRNA expression at 3 uM measured by […] analysis relative to control cells. In a few lines: (§1)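 Confluent B16-F1 cells on fibronectin-coated plates, cultured at 37 °C and 7% CO2, were scratched at multiple sites to induce migration. They were then held 3 h in growth medium containing 3 µM GSK343, with the inhibitor added 3 h before lysis. Unscratched cells served as controls. Poly A mRNA was analysed by RNA-seq (n=3 GSK343, n=5 controls). Linear models removed batch effects, and buffered genes were those altered only under GSK343 (FDR <0.05, fold change >1.3).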

For assay [2] the target is unchanged. In words: Inhibition of EZH2 in mouse B16-F1 migrating cells assessed as fold change in H3K27me3-buffered regulated Gatd1-mRNA expression at 3 uM measured by ChIP-seq analysis relative to control cells. In a few lines: as §1
Assay [3] has the same target. In words: Inhibition of EZH2 in mouse B16-F1 migrating cells assessed as fold change in H3K27me3-buffered regulated Hunk-mRNA expression at 3 uM measured by […] analysis relative to control cells. In a few lines: as §1
Assay [4] shares this target. In words: Inhibition of EZH2 in mouse B16-F1 migrating cells assessed as fold change in H3K27me3-buffered regulated Gabre-mRNA expression at 3 uM measured by ChIP-seq analysis relative to control cells. In a few lines: as §1
The target is the same in assay [5]. In words: Inhibition of EZH2 in mouse B16-F1 migrating cells assessed as fold change in H3K27me3-independent regulated Cep152-mRNA expression at 3 uM measured by ChIP-seq analysis relative to control cells. In a few lines: (§2)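 Confluent B16-F1 cells on fibronectin-coated plates were scratched at multiple sites, washed once with DMEM and left to migrate 3 h in growth medium (37 °C, 7% CO2); unscratched cells served as control. GSK343 (3 µM) was added 3 h before lysis. Poly A mRNA was sequenced (RNA-seq), with 5 replicates for untreated and 3 for treated cells. Differential expression was called by linear model with batch correction, at FDR <0.05 and fold change ≥1.3.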

Assay [6] shares this target. In words: Inhibition of EZH2 in mouse B16-F1 migrating cells assessed as fold change in H3K27me3-buffered regulated Edrf1-mRNA expression at 3 uM measured by ChIP-seq analysis relative to control cells. In a few lines:
as §1

For assay [7] the target is unchanged. In words: Inhibition of EZH2 in mouse B16-F1 migrating cells assessed as fold change in H3K27me3-buffered regulated Aldoa-mRNA expression at 3 uM measured by […] analysis relative to control cells. In a few lines:
as §1

Assay [8] shares this target. In words: Inhibition of EZH2 in mouse B16-F1 migrating cells assessed as fold change in H3K27me3-independent regulated Fosl2-mRNA expression at 3 uM measured by […] analysis relative to control cells. In a few lines:
as §2

The target is the same in assay [9]. In words: Inhibition of EZH2 in mouse B16-F1 migrating cells assessed as fold change in H3K27me3-dependent regulated Ddit4-mRNA expression at 3 uM measured by […] analysis relative to control cells. In a few lines:
as §2

Assay [10] shares this target. In words: Inhibition of EZH2 in mouse B16-F1 migrating cells assessed as fold change in H3K27me3-buffered regulated 1810032O08Rik-mRNA expression at 3 uM measured by […] analysis relative to control cells. In a few lines: as §1
The target is the same in assay [11]. In words: Inhibition of EZH2 in mouse B16-F1 migrating cells assessed as fold change in H3K27me3-buffered regulated Pde4d-mRNA expression at 3 uM measured by ChIP-seq analysis relative to control cells. In a few lines:
as §1

Assay [12] shares this target. In words: Inhibition of EZH2 in mouse B16-F1 migrating cells assessed as fold change in H3K27me3-buffered regulated Rhobtb3-mRNA expression at 3 uM measured by […] analysis relative to control cells. In a few lines: as §2
The target of assay [13] is T1, RNA polymerase II (Mus musculus) (UniProt P08775+Q8CFI7+P97760+A0A3Q4L2S8+Q80UW8+P61219+P62488+Q923G2+P60898+O08740+Q63871+P62876). In words: Inhibition of RNA polymerase II in mouse B16-F1 migrating cells assessed as fold change in G6pc3-RNA stability at 0.1 mM measured by ChIP-seq analysis relative to control cells. In a few lines: (§3)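 Mouse B16-F1 melanoma cells grown to confluence on fibronectin in DMEM/10% FCS at 37 °C, 7% CO2. Migration induced by multiple scratches and 3 h incubation; unscratched controls. DRB 0.1 mM added 3 h before lysis. RNA from poly A-selected mRNA was sequenced (RNA-seq, three replicates per DRB group). Fold change computed for DRB-treated migrating vs DRB-treated control cells; cutoffs fold change >1.3, FDR <0.05.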

Assay [14] has as its target T1, RNA polymerase II (Mus musculus). In words: Inhibition of RNA polymerase II in mouse B16-F1 migrating cells assessed as fold change in Alkbh8-RNA stability at 0.1 mM measured by […] analysis relative to control cells.
Assay [15] has the same target. In words: Inhibition of RNA polymerase II in mouse B16-F1 migrating cells assessed as fold change in Arf6-RNA stability at 0.1 mM measured by […] analysis relative to control cells.
For assay [16] the target is unchanged. In words: Inhibition of RNA polymerase II in mouse B16-F1 migrating cells assessed as fold change in Mapre3-RNA stability at 0.1 mM measured by ChIP-seq analysis relative to control cells.
Assay [17] has the same target. In words: Inhibition of RNA polymerase II in mouse B16-F1 migrating cells assessed as fold change in Dnttip2-RNA stability at 0.1 mM measured by ChIP-seq analysis relative to control cells. In a few lines:
as §3

For assay [18] the target is unchanged. In words: Inhibition of RNA polymerase II in mouse B16-F1 migrating cells assessed as fold change in Sh3bgrl3-RNA stability at 0.1 mM measured by […] analysis relative to control cells.
Assay [19] has the same target. In words: Inhibition of RNA polymerase II in mouse B16-F1 migrating cells assessed as fold change in Larp4-RNA stability at 0.1 mM measured by ChIP-seq analysis relative to control cells.
Assay [20] shares this target. In words: Inhibition of RNA polymerase II in mouse B16-F1 migrating cells assessed as fold change in Vegfa-RNA stability at 0.1 mM measured by […] analysis relative to control cells.
For assay [21] the target is unchanged. In words: Inhibition of RNA polymerase II in mouse B16-F1 migrating cells assessed as fold change in Cul4b-RNA stability at 0.1 mM measured by […] analysis relative to control cells. In a few lines:
as §3

Assay [22] has the same target. In words: Inhibition of RNA polymerase II in mouse B16-F1 migrating cells assessed as fold change in Uba52-RNA stability at 0.1 mM measured by […] analysis relative to control cells.
Assay [23] shares this target. In words: Inhibition of RNA polymerase II in mouse B16-F1 migrating cells assessed as fold change in Dock10-RNA stability at 0.1 mM measured by ChIP-seq analysis relative to control cells.
For assay [24] the target is unchanged. In words: Inhibition of RNA polymerase II in mouse B16-F1 migrating cells assessed as fold change in Nelfe-RNA stability at 0.1 mM measured by ChIP-seq analysis relative to control cells.

Chain of Histone-lysine N-methyltransferase EZH2 (Mus musculus) (Q61188 whole entry): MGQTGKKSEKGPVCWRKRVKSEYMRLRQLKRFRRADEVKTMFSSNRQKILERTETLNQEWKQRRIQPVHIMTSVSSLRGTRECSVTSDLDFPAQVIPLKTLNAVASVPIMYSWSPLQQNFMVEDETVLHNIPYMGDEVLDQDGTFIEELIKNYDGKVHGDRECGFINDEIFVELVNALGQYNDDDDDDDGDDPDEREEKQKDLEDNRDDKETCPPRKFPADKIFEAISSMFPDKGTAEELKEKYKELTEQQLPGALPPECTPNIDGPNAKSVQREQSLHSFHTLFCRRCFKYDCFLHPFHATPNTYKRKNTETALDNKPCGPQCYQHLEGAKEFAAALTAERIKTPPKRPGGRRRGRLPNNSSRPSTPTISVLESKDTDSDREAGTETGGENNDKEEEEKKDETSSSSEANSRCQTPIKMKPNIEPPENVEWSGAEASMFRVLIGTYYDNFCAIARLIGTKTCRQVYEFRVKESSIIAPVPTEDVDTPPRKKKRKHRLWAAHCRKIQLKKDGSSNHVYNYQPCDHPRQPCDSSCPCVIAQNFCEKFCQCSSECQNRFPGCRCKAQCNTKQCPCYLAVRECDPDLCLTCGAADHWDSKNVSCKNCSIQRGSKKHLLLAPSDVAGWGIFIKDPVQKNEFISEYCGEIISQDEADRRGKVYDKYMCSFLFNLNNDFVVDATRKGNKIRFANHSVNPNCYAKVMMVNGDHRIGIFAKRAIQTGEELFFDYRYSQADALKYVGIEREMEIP

`CCCc1cc(C)[nH]c(=O)c1CNC(=O)c1cc(-c2ccnc(N3CCN(C)CC3)c2)cc2c1cnn2C(C)C`: the log2FC in [1] was 0.56; in assay [2], -0.43; in assay [3], -0.5; in [4], -0.84; in [5], -0.48; in assay [6], -0.41. Further, the log2FC was 0.42 in assay [7]; 0.7 in assay [8]; -0.53 in [9]; -1.08 in assay [10]; 0.75 in [11]; -0.62 in assay [12].
`OC[C@H]1O[C@@H](n2cnc3cc(Cl)c(Cl)cc32)[C@H](O)[C@@H]1O`: the log2FC was 0.51 in assay [13]; -0.55 in assay [14]; -0.51 in [15]; 0.77 in [16]; -0.87 in assay [17]; 0.55 in assay [18]. Moreover, the log2FC in assay [19] is -0.9; in assay [20] it was 0.67; in assay [21], -0.49; in assay [22], 0.49; in assay [23], -0.68; in assay [24], 0.39.

The values are drawn from ChEMBL document CHEMBL5674883, “The Heterochromatin Landscape in Migrating Cells and the Importance of H3K27me3 for Associated Transcriptome Alterations” (Cells, 2018).
